Assay results published in publication PMC4333497 (British Journal of Cancer, 2015).
Entries after “also recorded” stand apart in the source; their conditions may differ.

Tests used:
dogs = conditions: preclinical pharmacology studies, ref Novartis, 2012; cited from earlier work
[1] = rat model; preclinical; cited from earlier work
advanced solid tumours [2] = test: FDG-PET metabolic response; type: in vivo, human
In short: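 FDG-PET was done at screening/baseline, on day 10 of cycle 1 and on day 2 of cycle 3. Maximum SUV was summed across all target lesions (sSUVmax). A reduction of ⩾25% counted as objective metabolic response and an increase of ⩾25% as progression. Any new PET lesion counted as metabolic progression.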

rats = conditions: preclinical pharmacology studies, ref Novartis, 2012; cited from earlier work
[3] = Plasma pharmacokinetics of HSP990 after oral dosing; type: in vivo, human; conditions: for AUClast: day 22; for Cmax: steady state
In short: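 Oral dosing 30 min after a light breakfast, then a 3-h fast, with meal timing recorded. Plasma was assayed centrally by validated LC-MS/MS and analysed non-compartmentally. Day effect was tested by ANCOVA on log-transformed AUC and Cmax with a linear mixed-effect model.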

advanced solid tumours [4] = test: Tumour response according to RECIST version 1.0; type: in vivo, human
In short: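 Tumours were assessed radiologically at baseline, at the end of every two 28-day cycles and at the end of treatment. Response was classified per RECIST version 1.0. Patients had at least one measurable lesion at entry and received oral capsules once or twice weekly until progression, unacceptable toxicity or withdrawal.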

HSP70 = HSP70 levels in PBMCs by ELISA; type: in vivo, human
[5] = test system: patients with advanced solid tumours; test: Dose-limiting toxicities and MTD/RP2D determination; type: in vivo, human
In short: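 Oral capsules, once or twice weekly, in 28-day cycles under fasting conditions. Cohorts had at least three patients. A DLT was any clinically relevant AE or abnormal laboratory value in the first 28 days. A Bayesian logistic regression model with escalation with overdose control estimated the posterior probability of DLT at each dose level from cycle 1 data. MTD/RP2D was set from the model plus safety review by investigators.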

[6] = test system: patients with advanced solid tumours; test: Safety: adverse events graded by NCI CTCAE version 3.0 in phase I study; type: in vivo, human
In short: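 Toxicity was graded by NCI CTCAE v3.0 during oral dosing in 28-day cycles. Assessments covered physical and neurological examination, vital signs, weight, performance status, and AEs/SAEs. Haematology, coagulation, biochemistry and urinalysis were done at baseline, on day 1 of every cycle, at the last visit and when clinically indicated. ECGs were done on day 1 of each cycle. ECHO/MUGA was done at baseline, at the end of cycles 2–4, then every other month. Data were summarised descriptively.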

[7] = all patients (N=64), two patients

## COc1cccc(-c2cc(F)ccc2[C@H]2Cc3nc(N)nc(C)c3C(=O)N2)n1 [HSP990]
dogs
  Doses at which tremors and ataxia were observed: ≥ 2 mg/kg
[1]
  Distribution in brain tissues: highly distributed in the brain tissues
Advanced solid tumours [2]; 5 mg weekly
  Patients with ⩾25% reduction in sSUVmax of target lesions: 1 patient
Advanced solid tumours [2]; 25 mg twice weekly
  Patients with ⩾25% reduction in sSUVmax of target lesions: 3 patients
Advanced solid tumours [2]; 30 mg weekly
  Patients with ⩾25% reduction in sSUVmax of target lesions: 1 patient
Advanced solid tumours [2]; 50 mg weekly
  Patients with ⩾25% reduction in sSUVmax of target lesions: 6 patients
Advanced solid tumours [2]; all patients
  Complete metabolic response: No complete metabolic response
rats
  Effects on CNS: no effects on CNS
[3]; 25 mg twice-weekly
  AUClast: 14200 ng·h/mL
  Cmax: 232 ng/mL
[3]; 50 mg once-weekly
  AUClast: 7959 ng/mL
  Cmax: 552 ng/mL
[3]; both dosing schedules
  t1/2: ~20 h
[3]; both dosing schedules, postdose
  Time to peak concentrations: ~3 h
[3]; days 1 and 22 of cycle 1, multiple- or twice-weekly doses
  Drug accumulation: no drug accumulation
[3]; oral
  Apparent clearance: ~6.4 L/h
[3]; oral, apparent
  Volume of distribution: ~200 L
Advanced solid tumours [4]; all patients
  Partial or complete responses (RECIST): No objective responses were seen; also recorded: No partial or complete responses were observed
Advanced solid tumours [4]; all patients (N=64)
  Best overall response of stable disease: 25 patients
  Prolonged stable disease (⩾6 months), patients: 11%
  Stable disease as best overall response, patients: 39%
Advanced solid tumours [4]; twice-weekly dosing schedule (7 out of 11 patients)
  Stable disease as best overall response, patients: 64%
HSP70; once-weekly administration, 2.5 to 60 mg
  HSP70 induction in PBMCs: tended to increase with dose across the 5 mg weekly to 30 mg weekly dose groups
HSP70; twice-weekly administration, 25 mg
  HSP70 induction in PBMCs: greater than that seen in once weekly 30 mg to 60 mg dose levels
[5]; 2.5 mg once weekly, 3 DLT evaluable patients
  Total no. of patients with DLTs: 0
[5]; 5 mg once weekly, 5 DLT evaluable patients
  Total no. of patients with DLTs: 0
[5]; 10 mg once weekly, 7 DLT evaluable patients
  Total no. of patients with DLTs: 0
[5]; 20 mg once weekly, 6 DLT evaluable patients
  Total no. of patients with DLTs: 0
[5]; 30 mg once weekly, 4 DLT evaluable patients
  Total no. of patients with DLTs: 0
[5]; 50 mg once a week, 22 patients
  Number of DLTs encountered: 5 DLTs
[5]; 50 mg once weekly, 22 DLT evaluable patients
  Total no. of patients with DLTs: 4
[5]; all dose levels and schedules
  Patients who experienced DLTs: seven
[6]; 2.5 mg once weekly
  Total no. of patients who discontinue HSP990 (cause) beyond cycle 1: 0
[6]; 5 mg once weekly
  Total no. of patients who discontinue HSP990 (cause) beyond cycle 1: 0
[6]; 10 mg once weekly
  Total no. of patients who discontinue HSP990 (cause) beyond cycle 1: 0
[6]; 20 mg once weekly
  Total no. of patients who discontinue HSP990 (cause) beyond cycle 1: 1 (digestive disorder)
[6]; 25 mg twice weekly
  Description of grade ⩾3 drug-related AEs beyond cycle 1: Diarrhoea
  Grade ⩾3 drug-related AEs beyond cycle 1: 2
  Total no. of patients who discontinue HSP990 (cause) beyond cycle 1: 0
[6]; 30 mg once weekly
  Total no. of patients who discontinue HSP990 (cause) beyond cycle 1: 0
[6]; 50 mg once weekly
  Grade ⩾3 drug-related AEs beyond cycle 1: 6
[6]; 60 mg once weekly
  Description of grade ⩾3 drug-related AEs beyond cycle 1: Diarrhoea
  Grade ⩾3 drug-related AEs beyond cycle 1: 3
  Total no. of patients who discontinue HSP990 (cause) beyond cycle 1: 2 (diarrhoea)
[6]; all patients (N=64)
  Adverse events requiring dose adjustment or study drug interruption, patients: 30%
  Discontinued treatment for AEs of any causality, patients: 14%
  Drug-related AE that led to study discontinuation, patients: 11%
  Drug-related abdominal pain, patients: 16%
  Drug-related anorexia, patients: 25%
  Drug-related diarrhoea, patients: 73%
  Drug-related dizziness, patients: 19%
  Drug-related insomnia, patients: 25%
  Drug-related nausea, patients: 22%
  Drug-related tremor, patients: 19%
  Drug-related vomiting, patients: 14%
[6]; [7]
  Grade 3 QTc prolongation, drug-related: 3%
  Grade 3 asthenia, drug-related: 3%
  Grade 3 hyponatremia, drug-related: 3%
  Grade 3 increased ALT and/or AST, drug-related: 3%
[6]; all patients, mostly due to AEs
  Dose delays: 22 patients
[6]; during and beyond cycle 1, all patients
  Neurotoxicities leading to study drug discontinuation, patients: 14%
[6]; on study and up to 28 days after the last dose
  Drug-related deaths: No drug-related deaths
